Reference: PubChem BioAssay AID1217 (Sanford-Burnham Center for Chemical Genomics, 2008)
In all, about 190,000 compounds went through this assay and about 1,300 (0.68%) were called active. The entries come from a sample that favours actives as a whole. A number with no mark means an inactive call.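 The calls were made as follows: active = primary screen inhibition at 20 µM above a set limit (cut at about 50% in these data); inactive = the rest.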

System: diaphorase (Clostridium kluyveri)
Test: compounds blocking diaphorase resazurin reduction – biochemical, uHTS, resorufin fluorescence, counter-screen for diaphorase-coupled primary assays, primary screen (AID 1217);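 also: plate controls were DMSO with full reaction for no effect and wells lacking NADH for full effect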
Conditions: diaphorase resazurin-to-resorufin fluorescence, NADH, 16 min; at 20 µM; active compounds read high
Outline: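 System: Bacterial diaphorase enzyme (C. kluyveri) | Incubation: 16-min room-temperature incubation before reading | Benchmarks: No-NADH positive control and DMSO neutral control | Measured by: Resorufin fluorescence 544/590 nm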

Structure (SMILES)	inhibition
COc1ccccc1-n1c(O)c(C=NC2CC2)c(=O)[nH]c1=O	7.4%
CN(C)c1nc(N(C)C)nc(N(C#N)CCCl)n1	-15.8%
COc1ccc(-c2nn(CCC#N)cc2C(=O)O)cc1	0.1%
COc1ccc(NC(=O)c2cn(CCC#N)nc2-c2ccc([N+](=O)[O-])cc2)cc1	1.1%
COc1ccccc1N=Nc1c(O)[nH]c(=S)[nH]c1=O	51.2% (active)
Cc1ccc2c(c1)=C/C(=C\c1c(O)[nH]c(=O)[nH]c1=O)C(=O)N=2	65.8% (active)
COc1ccccc1N=C1SCCCN1C	7.6%
COc1cccc(N2C(=O)NC(=O)/C(=C\c3ccc([N+](=O)[O-])s3)C2=O)c1	27.2%
O=C1N=c2ccccc2=C/C1=C\c1c(O)[nH]c(=S)[nH]c1=O	20%
O=C(Cc1ccccc1)N1CCN(C2CCCCCC2)CC1	19.6%
